# Measurements gathered from unrelated publications.
# Lines come from different studies, so protocols differ.
# TMEM97: Sigma intracellular receptor 2 (TMEM97, Homo sapiens, UniProt Q5BJF2)
# Serine protease HTRA1 S328A: Serine protease HTRA1 (Homo sapiens, UniProt Q92743, S328A)
# tspO: tspO (Cereibacter sphaeroides, UniProt Q9RFC8)
SMILES,target,assay,setting,quantity,value
CC[C@H](C)[C@H](NC(=O)[C@H](Cc1ccccc1)NC(=O)[C@H](CC(=O)O)NC(=O)[C@H](CCCNC(=N)N)NC(=O)[C@@H](NC(=O)[C@H](C)NC(=O)[C@H](CC(C)C)NC(=O)[C@H](CC(N)=O)NC(=O)[C@H](CC(=O)O)NC(=O)[C@H](CC(C)C)NC(=O)[C@@H](NC(=O)[C@@H](NC(=O)[C@H](CO)NC(=O)[C@H](CCSC)NC(=O)[C@H](CCC(=O)O)NC(=O)[C@H](CC(=O)O)NC(=O)[C@H](CO)NC(=O)[C@H](Cc1ccccc1)NC(=O)[C@H](CO)NC(=O)CNC(=O)[C@H](CC(=O)O)NC(=O)[C@H](C)NC(=O)[C@@H](N)Cc1c[nH]cn1)[C@@H](C)O)[C@@H](C)CC)[C@@H](C)O)C(=O)N[C@@H](CC(N)=O)C(=O)N[C@@H](Cc1c[nH]c2ccccc12)C(=O)N[C@@H](CC(C)C)C(=O)N[C@H](C(=O)N[C@@H](CCC(N)=O)C(=O)N[C@H](C(=O)N[C@@H](CCCCN)C(=O)N[C@H](C(=O)N[C@H](C(=O)N[C@@H](CC(=O)O)C(=O)O)[C@@H](C)O)[C@@H](C)CC)[C@@H](C)O)[C@@H](C)CC,"Glucagon receptor (GCGR, Homo sapiens, UniProt P47871)","reporter gene, agonist, luciferase",,EC50,> 1 µM
CC[C@@H]1SC2(CCN(C)CC2)NC1=O,"Muscarinic acetylcholine receptor M3 (CHRM3, Homo sapiens, UniProt P20309)","calcium signal, agonist",,EC50,0.0328 µM
CN(CCCN1c2ccccc2CCc2ccccc21)CC(=O)c1ccc(Cl)cc1,TMEM97,"ligand displacement, radioligand",,Ki,2.01 µM
CC(C)C[C@H](NC(=O)[C@H](CC(=O)O)NC(=O)[C@H](CC(=O)O)NC(=O)[C@H](CC(=O)O)NC(=O)[C@@H](NC(=O)[C@H](Cc1c[nH]c2ccccc12)NC(=O)[C@@H](N)CCC(=O)O)[C@@H](C)O)C(=O)N[C@@H](CO)C(=O)N[C@H](C(=O)N[C@@H](CC(=O)O)C(=O)N[C@@H](C)C(=O)O)C(C)C,Serine protease HTRA1 S328A,"binding, ITC",pH 8,Kd,25.6 µM
CN(C)CCOC(C)(c1ccccc1)c1ccccn1 (centres unmarked),TMEM97,"ligand displacement, radioligand",,Ki,> 10 µM
CC(C)C[C@H](NC(=O)[C@H](Cc1ccccc1)NC(=O)c1cnccn1)B(O)O,"Serine protease HTRA2, mitochondrial (HTRA2, Homo sapiens, UniProt O43464)","enzyme activity, inhibitor",,IC50,> 33 µM
Cc1cc2c(C(C)C)c(O)c(O)c(C=O)c2c(O)c1-c1c(C)cc2c(C(C)C)c(O)c(O)c(C=O)c2c1O,tspO,"binding, fluorescence",,Kd,6 µM
CC[C@H](C)[C@H](NC(=O)[C@H](C)NC(=O)[C@H](CCCNC(=N)N)NC(=O)[C@H](CC(C)C)NC(=O)[C@@H](N)Cc1ccccc1)C(=O)N[C@@H](CCCNC(=N)N)C(=O)N1CCC[C@H]1C(=O)N[C@@H](CCCCN)C(=O)O,"B1 bradykinin receptor (Rattus norvegicus, UniProt P97583)","ligand displacement, radioligand",cell membranes,IC50,0.74 µM
O=C1Nc2ccccc2/C1=C/c1cn(-c2nc(Cl)nc(N3CCOCC3)n2)c2ccccc12,"Prostaglandin G/H synthase 2 (PTGS2, Homo sapiens, UniProt P35354)","enzyme activity, inhibitor",,IC50,2 µM
CC(C)C[C@H](NC(=O)[C@H](CC(=O)O)NC(=O)[C@H](CC(=O)O)NC(=O)[C@H](CC(=O)O)NC(=O)[C@@H](NC(=O)[C@H](Cc1c[nH]c2ccccc12)NC(=O)[C@@H](N)CCC(=O)O)[C@@H](C)O)C(=O)N[C@@H](CO)C(=O)N[C@H](C(=O)N[C@@H](CC(C)C)C(=O)N[C@@H](C)C(=O)O)C(C)C,Serine protease HTRA1 S328A,"binding, ITC",pH 8,Kd,20.5 µM
C=CC1=C(C)/C(=C/c2[nH]c(Cc3[nH]c(/C=C4\NC(=O)C(C)=C4C=C)c(C)c3CCC(=O)O)c(CCC(=O)O)c2C)NC1=O,tspO,"binding, fluorescence",,Kd,4.7 µM
COc1cc2c(cc1OC)C(=O)C(CC1CCN(Cc3ccccc3)CC1)C2 (centres unmarked),TMEM97,"ligand displacement, radioligand",,Ki,0.084 µM
O=c1c(O)c(-c2ccc(O)c(O)c2)oc2cc(O)ccc12,"Ribosomal protein S6 kinase beta-1 (RPS6KB1, Homo sapiens, UniProt P23443)","cell-free assay, competition with immobilised ligand",,Kd,0.94 µM
CCCN(CCC)CCc1ccc(OC)c(OCCc2ccccc2)c1,TMEM97,"ligand displacement, radioligand",,Ki,0.0827 µM
NC[C@@H]1[C@H]2CN3C(=O)c4cccn4[C@@H]4NC(N)=N[C@@]43[C@@H]2[C@]2(N=C(N)N[C@H]2O)[C@H]1Cl (racemic),"Proteasome subunit beta type-8, chymotrypsin-like site (PSMB8, Homo sapiens, UniProt P28062)","enzyme activity, inhibitor",,IC50,4.8 µM
COc1cc2c(cc1OC)CN(CCc1ccc(NC(=O)c3cc(OC)c(OC)cc3NC(=O)c3cnc4ccccc4c3)cc1)CC2,TMEM97,"ligand displacement, radioligand",,Ki,0.0178 µM
CC[C@H](C)[C@H](NC(=O)[C@H](Cc1c[nH]c2ccccc12)NC(=O)[C@H](C)NC(=O)[C@H](C)NC(=O)[C@H](Cc1ccc(O)cc1)NC(=O)[C@@H](N)CO)C(=O)N[C@@H](CC(=O)O)C(=O)N[C@H](C(=O)N[C@@H](CCC(=O)O)C(=O)N[C@@H](CC(=O)O)C(=O)N[C@@H](CC(C)C)C(=O)O)C(C)C,Serine protease HTRA1 S328A,"binding, ITC",pH 8,Kd,34 µM
